Screening data: PubChem BioAssay, several laboratories
Compounds with a hit are over-represented: about 1.8% of the library has one in this group of screens.
Tn6 DDE FP: disrupts Tn6 cyclic peptide binding to fibrin D-Dimer-E complex; P02675; Fibrin DD(E) TRITC-Tn6 fluorescence polarization displacement; inhibition, % at 8.3 µM; hit rate 0.21% among 370,000;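 active = inhibition above a per-campaign cutoff: mean of compounds within control limits plus 3 SD, cut at about 15% in these data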
GRK2 aptamer HTS: human GRK2 inhibition via aptamer displacement; P25098; bead flow cytometry, FAM-aptamer displacement from GRK2; inhibition of aptamer binding, % at 10 µM; hit rate 0.59% among 330,000; AID 488847;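 active = inhibition of aptamer binding above 40%, roughly 3 SD of noise, on plates passing a quality check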;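 note: median bead fluorescence of bound FAM aptamer so fluorescent compounds give negative values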
Target sequence (P25098 whole entry, looked up): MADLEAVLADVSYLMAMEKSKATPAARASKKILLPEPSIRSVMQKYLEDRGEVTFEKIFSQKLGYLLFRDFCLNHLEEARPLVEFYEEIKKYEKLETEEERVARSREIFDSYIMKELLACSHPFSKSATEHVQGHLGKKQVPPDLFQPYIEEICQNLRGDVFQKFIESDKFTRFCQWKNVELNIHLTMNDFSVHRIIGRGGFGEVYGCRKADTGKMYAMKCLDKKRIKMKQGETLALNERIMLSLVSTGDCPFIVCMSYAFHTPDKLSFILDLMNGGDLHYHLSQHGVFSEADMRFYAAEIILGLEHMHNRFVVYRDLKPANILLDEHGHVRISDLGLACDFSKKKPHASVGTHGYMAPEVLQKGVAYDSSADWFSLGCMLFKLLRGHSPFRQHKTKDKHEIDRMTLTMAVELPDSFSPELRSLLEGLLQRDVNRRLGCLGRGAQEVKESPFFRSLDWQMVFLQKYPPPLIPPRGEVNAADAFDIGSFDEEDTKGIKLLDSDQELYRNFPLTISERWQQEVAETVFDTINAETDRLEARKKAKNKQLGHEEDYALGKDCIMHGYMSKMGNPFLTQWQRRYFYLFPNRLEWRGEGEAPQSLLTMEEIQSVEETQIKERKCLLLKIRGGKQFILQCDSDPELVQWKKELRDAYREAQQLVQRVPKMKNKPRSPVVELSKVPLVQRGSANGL
ARNT-TACC3 inh: ARNT/TACC3 interaction disruption. hit rate 0.66% among 390,000. AID 623870. inhibition, % at 9.99 µM. AlphaScreen His-ARNT PAS-B/GST-TACC3 binding, luminescence; TACC3 fragment carries E629A point mutation;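 active = mean inhibition of replicates at least 50% and at least half of replicates each reaching 50%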
Tn7 DDE FP: inhibitors of Tn7 peptide binding to human fibrin DD(E); FP displacement of FITC-Tn7 peptide from fibrin DD(E); 0% = median of compound wells per plate; P02675; inhibition, % at 8.3 µM; hit rate 0.13% among 370,000;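 active = inhibition above the mean of compounds falling within the control limits plus 3 SD of them, cut at about 14% in these data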
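Test system – human fibrin DD(E) · Times – 10 min preincubation, 3 h with tracer, room temperature · Detection – fluorescence polarization of the labelled Tn7 tracer · Measure – percent inhibition normalized to high-control wells · Benchmarks – high control wells with 10 µM unlabelled Aha-Tn7 peptide (full inhibition) · Repeats – singlicate testing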
CAL PDZ FP-1: blocks peptide binding to the human CAL PDZ domain; Q9HD26; purified CAL PDZ, TMR-peptide fluorescence polarization, 1 h; inhibition, % at 24.9 µM; hit rate 0.92% among 300,000;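 active = mean inhibition of at least 30% with at least half of replicates also reaching 30%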
CAL PDZ FP-2: human CAL PDZ-peptide interaction inhibition | hit rate 0.02% among 330,000 | inhibition, % at 20 µM | Q9HD26 | AID 504414 | purified CAL PDZ, TMR-peptide fluorescence polarization, 1 h;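 active = highest replicate inhibition of at least 40%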
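Test system: purified CerCALP PDZ construct; Compound dosing: one concentration, 20 µM compound; Also added: TMR-labelled reporter peptide T*-PRC34 bound in PDZ groove; Read-out: inhibition from polarization loss; Controls: unlabelled peptide and DMSO controls; Signal: FP readout, S and P plane fluorescence; Incubation: 1 h at RT.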
AlphaScreen ctr: counter-screen for ARNT/TACC3 inhibitors: AlphaScreen artifacts; shares compounds with ARNT-TACC3 inh; His-ARNT PASB-GST AlphaScreen artifact counter-screen, luminescence; AC50, µM (titrated, usually from 68 µM); hit rate 50% among 1,200; AID 651705;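 active = every separate test run was called active for a drop in luminescence, with AC50 within twice the top valid dose, actives reach about 71 µM in these data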
Hits are given with their value; 0 = inactive; - = not tested or not shown; + = active, no number.

SMILES | Tn6 DDE FP | GRK2 aptamer HTS | ARNT-TACC3 inh | Tn7 DDE FP | CAL PDZ FP-1 | CAL PDZ FP-2 | AlphaScreen ctr
Cc1[nH]n(-c2ccccc2)c(=O)c1C(c1ccc(O)c([N+](=O)[O-])c1)c1c(C)[nH]n(-c2ccccc2)c1=O | 0 | 0 | 10 | 0 | 0 | 0 | 0
Cc1[nH][nH]c(=O)c1C(c1c(C)[nH][nH]c1=O)c1cn(Cc2cccc3ccccc23)c2ccccc12 | 0 | 0 | 26 | 0 | 0 | 0 | 46µM
CCCC(=O)NC(c1ccccc1)c1ccc2cccnc2c1O (stereo not drawn) | 0 | 0 | 61.0 | 0 | - | 0 | 27.9µM
N[C@@H]1CC[C@@H](CCn2cc(-c3ccccn3)nn2)O[C@H]1CO | - | - | 76 | - | - | - | 3.8µM
CCOC(=O)c1c(C)[nH]c(NC(=O)N2CCOCC2)c1C | 0 | 0 | 0 | 0 | 0 | 0 | -
C[C@@H]1CCCCO[C@H](CN(C)Cc2ccncc2)[C@H](C)CN([C@H](C)CO)C(=O)c2cc(NC(=O)C3CCCCC3)ccc2O1 | - | - | 61.8 | - | - | - | 0
C[C@@H]1CN([C@H](C)CO)C(=O)c2cc(NC(=O)Nc3ccc(C(F)(F)F)cc3)ccc2O[C@@H](C)CCCCO[C@H]1CN(C)Cc1ccc2c(c1)OCO2 | - | - | 67.6 | - | - | - | 53.1µM
COc1cc(/C=N/NC(=O)/C(=C/c2ccccc2)CCO)ccc1O | 0 | 0 | 0 | 0 | 0 | 0 | -
CC(C)(C)C(C(=O)NC1CCCC1)N1CCN(c2ncccc2C#N)CC1 (stereo not drawn) | 0 | - | - | 0 | - | - | -
CCc1ccccc1NS(=O)(=O)c1ccc2[nH]cc(C(=O)NC3CCCC3)c(=O)c2c1 | 0 | 0 | 0 | 0 | 0 | 0 | -
N[C@H]1CC[C@H](CCn2cc(-c3ccccn3)nn2)O[C@@H]1CO | - | - | 77 | - | - | - | 5.3µM
Cc1[nH][nH]c(=O)c1C(c1ccc(-c2ccc(C(=O)O)cc2)o1)c1c(C)[nH][nH]c1=O | 0 | - | 72 | 0 | 0 | - | 0
Cc1csc(SCC(=O)NCc2ccc3c(c2)OCO3)n1 | 0 | 0 | 0 | 0 | 0 | 0 | -
CCOC(=O)CSc1nnc(-c2ccoc2C)n1-c1ccc(OCC)cc1 | 0 | 0 | 0 | 0 | 0 | 0 | -
O=C(C[C@H]1C[C@H]2c3cc(NC(=O)NC4CCCCC4)ccc3O[C@H]2[C@H](CO)O1)NCc1ccccc1 | - | - | + | - | - | - | 0
CN1C(=O)[C@@]2(O[C@H]3[C@H]4C=C[C@@H]([C@H]5C(=O)N(Cc6ccccc6)C(=O)[C@@H]45)N3C3=C2C(=O)CC3)c2ccccc21 | 0 | - | - | 0 | - | - | -
COc1ccccc1C(CCNCc1ccc(N(C)C)cc1)c1ccc(OC(C)C)cc1 (stereo not drawn) | 0 | 0 | + | 0 | 0 | - | 7.7µM
O=C(Nc1cccc(S(=O)(=O)N2CCOCC2)c1)c1cccc(S(=O)(=O)N2CCCCC2)c1 | 0 | - | 0 | 0 | 0 | 0 | -
C[C@@H]1CCCCO[C@@H](CN(C)C(=O)Nc2ccc3c(c2)OCO3)[C@@H](C)CN([C@@H](C)CO)C(=O)c2cc(N(C)C)ccc2O1 | - | - | 53.9 | - | - | - | 0
CO[C@H]1CN(C)C(=O)c2cc(NC(=O)C3CC3)ccc2OC[C@@H](C)N(C(=O)c2ccncc2)C[C@@H]1C | - | - | 0 | - | - | - | -
CC(=O)NC(c1cc(Cl)c2cccnc2c1O)C(C)C (stereo not drawn) | 0 | 0 | 58 | 0 | 0 | 0 | 38µM
CCNC(=O)C[C@H]1CC[C@H](NC(=O)C2CC2)[C@@H](CO)O1 | - | - | 0 | - | - | - | -
Cc1cc(C(=O)N/N=C/c2c(CO)cnc(C)c2O)c2ccccc2n1 | 0 | 0 | 61 | 0 | 0 | 0 | 20µM
CCOC(=O)N1CCN(Cc2cc(Cl)c3cccnc3c2O)CC1 | 0 | 0 | - | 0 | - | - | -
Cc1nonc1C(=O)N/N=C/c1ccncc1 | 0 | 0 | 0 | 0 | 0 | 0 | -
SMILES | Tn6 DDE FP | GRK2 aptamer HTS | ARNT-TACC3 inh | Tn7 DDE FP | CAL PDZ FP-1 | CAL PDZ FP-2 | AlphaScreen ctr
CCC(C(=O)Nc1ncn[nH]1)(C(F)(F)F)C(F)(F)F | 0 | 0 | 11 | 0 | 0 | 0 | 0
Fc1ccc(-c2ccc(CNCc3ccccn3)o2)cc1 | 0 | 0 | 61 | 0 | 0 | 0 | 0
CNCc1cn2cc(Cl)ccc2n1 | 0 | 0 | 67 | 0 | 0 | 0 | 0
CC(=O)NC(c1cccs1)c1cc([N+](=O)[O-])c2cccnc2c1O (stereo not drawn) | 0 | 0 | 60 | 0 | 0 | 0 | 6.9µM
CC=Cc1ccc2n(c1=O)C[C@H]1[C@H](CO)[C@@H](C(=O)N[C@@H](C)c3ccccc3)[C@@H]2N1Cc1ccncc1 (mixture of isomers) | - | - | 0 | - | - | - | -
CO[C@@H]1CN(C)C(=O)c2ccc(NC(=O)Nc3ccccc3F)cc2OC[C@H](C)N(C)C[C@H]1C | - | - | 0 | - | - | - | -
COc1ccc(Cc2nnc(NN)[nH]c2=O)cc1OC | 0 | 0 | + | 0 | 0 | 0 | 27µM
O=C(NCc1ccco1)C1CCCN(S(=O)(=O)c2ccc(-n3cnnn3)cc2)C1 (stereo not drawn) | 0 | 0 | - | 0 | 0 | 0 | -
O=C(C[C@H]1C=C[C@@H](NS(=O)(=O)c2ccc(F)cc2)[C@H](CO)O1)N1CCN(c2ccccc2)CC1 | - | - | 0 | - | - | - | -
O=C(Nc1nccs1)c1cnccn1 | 0 | 0 | 51 | 0 | - | 0 | 0
CN1CCN(c2cc(-c3cc(O)c4ncccc4c3)ccn2)CC1 | 0 | 0 | 69 | 0 | 0 | 0 | 11µM
C[C@H]1CN([C@@H](C)CO)C(=O)c2cc(C#Cc3ccccn3)cnc2O[C@@H]1CN(C)Cc1ccccc1 | 0 | - | + | 0 | - | - | 0
CCc1ccc(S(=O)(=O)Nc2cc(SCC(=O)O)c(O)c3ccccc23)cc1 | 0 | 0 | - | 0 | 0 | 0 | -
CS(=O)(=O)Nc1ccc2c(c1)[C@@H]1C[C@H](CC(=O)NCc3ccccn3)O[C@H](CO)[C@@H]1O2 | - | - | 0 | - | - | - | -
CCCC(=O)NC(c1cccs1)c1cc([N+](=O)[O-])c2cccnc2c1O (stereo not drawn) | 0 | 0 | 58 | 0 | - | 0 | 9.9µM
CCCN(C)C[C@@H]1Oc2ncc(C#CCC(C)C)cc2C(=O)N([C@@H](C)CO)C[C@H]1C | - | - | 37 | - | - | - | 0
CNC(=O)COC(=O)c1ccc([N+](=O)[O-])cc1Cl | 0 | 0 | 0 | 0 | 0 | 0 | -
C[C@@H]1CN([C@H](C)CO)C(=O)c2cc(NS(C)(=O)=O)ccc2O[C@H]1CN(C)S(=O)(=O)c1cn(C)cn1 | - | - | 0 | - | - | - | -
COc1ccc(/C=N/N2CCN(c3ccccc3OC)CC2)cc1OC | 0 | 0 | 0 | 0 | 0 | 0 | -
O=C(Nc1ccnn1C1CCN(C2CCCC2)CC1)c1ccccc1 | 0 | 0 | 0 | 0 | 0 | 0 | -
C[C@H](CO)N1C[C@H](C)[C@@H](CN(C)Cc2ccccn2)Oc2ncc(C#CC3(O)CCCC3)cc2C1=O | - | - | 19 | - | - | - | 0
Cc1ccc(NC(=O)CSc2ccc(-c3ccccn3)nn2)cc1F | 0 | 0 | 50 | 0 | 0 | 0 | 0
COc1ccc(/C(C)=N\NC(=O)CSc2nnc(C)s2)cc1 | 0 | 0 | 39 | 0 | 0 | 0 | 0
